The nature of this test: Neuro-2A neuroblastoma viability reduction – cell-based, WST-1 absorbance, serum-free and serum media, cytotoxicity control for PME-1 inhibitor project, dose response (AID 588804). The settings on record: Neuro-2A viability, 48 h. In outline: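 Test system: Neuro-2A mouse neuroblastoma cells; Incubation: 36 h pre-growth, then 48 h treatment at 37 °C; Measured by: colorimetric WST-1 formazan absorbance; Measure: % surviving cells and CC50 from three-parameter sigmoidal fit; Compound dosing: seven concentrations, fivefold steps, top 10 µM, 1% DMSO; Control set: compound-free cells as high control, no-cell wells as low.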
A general note: Tetrazolium assays rely on reduction of a dye to a coloured formazan, in cell work by metabolically active cells.

Broadly, the CC50 is the concentration at which the toxic effect on the cells reaches its halfway point.

Active and inactive are the calls of the source.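 Rule for the calls: active = In either cell panel, a half-cytotoxic dose CC50 of 5 µM or lower marks a compound as cytotoxic; inactive = Both panels show CC50 exceeding 5 µM.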 A value given as a limit tells only on which side of the number the result lay.

Turning to `CC[C@@]1(c2ccc(C)cc2)C(=O)N(C(=O)OC(C)C)N1C(=O)OC(C)C`, the CC50 was > 10 µM (inactive) (with serum) and > 10 µM (inactive) (without serum).
Consider `CC[C@@]1(c2ccc(Cl)cc2)C(=O)N(C(=O)OC)N1C(=O)OC`, for which the CC50 was > 10 µM (inactive) (with serum) and > 10 µM (inactive) (without serum).
In the case of `CCCOC(=O)N1C(=O)[C@@](CC)(c2ccc(C)cc2)N1C(=O)OCCC`, the CC50 (with serum) is > 10 µM (inactive) and the CC50 (without serum) was > 10 µM (inactive).
